Legend:
[1] = biological target: Kappa-type opioid receptor (Cavia porcellus) (UniProt P41144); assay: Opioid receptor kappa antagonistic activity was measured by the displacement of ethylketazocine in the guinea pig ileum at a concentration of 100 nM; format: functional, tissue-based
Method in brief: (§1)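 Guinea pig ileum. Antagonist (nM, as stated on line) incubated 15 min before testing. Agonists: morphine (μ) and ethylketazocine (κ).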

[2] = biological target: Kappa-type opioid receptor (Cavia porcellus) (UniProt P41144); assay: Opioid receptor kappa 1 antagonistic activity was measured by the displacement of ethylketazocine in the guinea pig ileum at a concentration of 100 nM; format: functional, tissue-based; method in brief: as §1
[3] = biological target: Opioid receptors; mu & delta (Homo sapiens) (UniProt P41143+P35372); assay: Selectivity ratio was determined from Ke value of Opioid receptor mu 1 and Opioid receptor delta 1; format: protein assay; conditions: Cavia porcellus
Method in brief: (§2)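 Ratios of Ke values, μ/δ or κ/δ. Each Ke = [antagonist]/(IC50 ratio − 1). δ from DADLE in mouse vas deferens; μ (morphine) and κ (ethylketazocine) in guinea pig ileum. 15 min antagonist preincubation, n ≥ 3.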

[4] = biological target: Opioid receptors; delta & kappa (Homo sapiens) (UniProt P41145+P41143); assay: Selectivity ratio was determined from Ke value of Opioid receptor kappa 1 and Opioid receptor delta 1; format: protein assay; conditions: Cavia porcellus; method in brief: as §2
[5] = biological target: Delta-type opioid receptor (Mus musculus) (UniProt P32300); assay: Opioid receptor delta 1 antagonistic activity was measured by the displacement of DADLE in the mouse vas deferens at tha concentration of 200 nM; format: functional
Method in brief: (§3)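 Mouse vas deferens. Antagonist (nM, as stated on line) incubated with the preparation 15 min before testing. δ agonist [D-Ala2,D-Leu5]enkephalin.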

[6] = biological target: Delta-type opioid receptor (Mus musculus) (UniProt P32300); assay: Antagonist potency was determined as the ratio of [antagonist] to (IC50 ratio-1) for opioid receptor delta 1; format: functional
Method in brief: (§4)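 Ke (nM) = [antagonist]/(IC50 ratio − 1). IC50 ratio is agonist IC50 with antagonist over the control IC50 in the same preparation. Antagonist preincubated 15 min. Agonists: DADLE in mouse vas deferens (δ); morphine (μ) and ethylketazocine (κ) in guinea pig ileum. n ≥ 3.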

[7] = biological target: Mu-type opioid receptor (Cavia porcellus) (UniProt P97266); assay: Antagonist potency was determined as the ratio of [antagonist] to (IC50 ratio-1) for Opioid receptor mu 1; format: functional; method in brief: as §4
[8] = biological target: Kappa-type opioid receptor (Cavia porcellus) (UniProt P41144); assay: Antagonist potency was determined as the ratio of [antagonist] to (IC50 ratio-1) for Opioid receptor kappa 1; format: functional; method in brief: as §4
[9] = biological target: Mu-type opioid receptor (Cavia porcellus) (UniProt P97266); assay: Opioid receptor mu 1 antagonistic activity was measured by the displacement of morphine in the guinea pig ileum at a concentration of 100 nM; format: functional, tissue-based; method in brief: as §1
[10] = biological target: Delta-type opioid receptor (Mus musculus) (UniProt P32300); assay: Opioid receptor delta antagonistic activity was measured by the displacement of DADLE in the mouse vas deferens at tha concentration of 200 nM; format: functional; method in brief: as §3
[11] = biological target: Mu-type opioid receptor (Cavia porcellus) (UniProt P97266); assay: Opioid receptor mu antagonistic activity was measured by the displacement of morphine in the guinea pig ileum at a concentration of 100 nM; format: functional, tissue-based; method in brief: as §1
Mu-type opioid receptor [12] = biological target: T1, Mu-type opioid receptor (Cavia porcellus, UniProt P97266); assay: Binding affinity was measured by the displacement of [3H]- DAMGO in guinea pig brain membrane of opioid receptor mu; format: cell membranes
Method in brief: (§5)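 Radioligand displacement from guinea pig brain membranes, modified Werling method. μ sites: [3H]DAMGO. δ sites: [3H]DADLE with 1 μM DAMGO. κ sites: [3H]ethylketazocine with 1 μM DAMGO.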

[13] = biological target: Mu-type opioid receptor (Cavia porcellus) (UniProt P97266); assay: Opioid receptor mu 1 antagonistic activity was measured by the displacement of morphine in the guinea pig ileum at a concentration of 200 nM; format: functional, tissue-based; method in brief: as §1
[14] = biological target: Mu-type opioid receptor (Cavia porcellus) (UniProt P97266); conditions: Ileum, 200 nM
[15] = biological target: Kappa-type opioid receptor (Cavia porcellus) (UniProt P41144); assay: Opioid receptor kappa 1 antagonistic activity was measured by the displacement of ethylketazocine in the guinea pig ileum at a concentration of 200 nM; format: functional, tissue-based; method in brief: as §1
[16] = biological target: Kappa-type opioid receptor (Cavia porcellus) (UniProt P41144); assay: Opioid receptor kappa antagonistic activity was measured by the displacement of ethylketazocine in the guinea pig ileum at a concentration of 200 nM; format: functional, tissue-based; method in brief: as §1
[17] = biological target: T2, Kappa-type opioid receptor (Cavia porcellus, UniProt P41144); assay: Binding affinity was measured by the displacement of [3H]- EK in guinea pig brain membrane of Opioid receptor kappa 1; format: cell membranes; method in brief: as §5
Mu-type opioid receptor [18] = biological target: T1, Mu-type opioid receptor; assay: Binding affinity was measured by the displacement of [3H]- DAMGO in guinea pig brain membrane of Opioid receptor mu 1; format: cell membranes; method in brief: as §5
[19] = biological target: T2, Kappa-type opioid receptor; assay: Binding affinity was measured by the displacement of [3H]- EK in guinea pig brain membrane of opioid receptor kappa; format: cell membranes; method in brief: as §5
[20] = biological target: Mu-type opioid receptor (Cavia porcellus) (UniProt P97266); assay: Opioid receptor mu antagonistic activity was measured by the displacement of morphine in the guinea pig ileum at a concentration of 200 nM; format: functional, tissue-based; method in brief: as §1
[21] = biological target: Delta-type opioid receptor (Mus musculus) (UniProt P32300); assay: Opioid receptor delta antagonistic activity was measured by the displacement of DADLE in the mouse vas deferens at a concentration of 100 nM; format: functional; method in brief: as §3
[22] = biological target: Delta-type opioid receptor (Mus musculus) (UniProt P32300); assay: Opioid receptor delta 1 antagonistic activity was measured by the displacement of DADLE in the mouse vas deferens at a concentration of 100 nM; format: functional; method in brief: as §3

T2 sequence (P41144 whole entry): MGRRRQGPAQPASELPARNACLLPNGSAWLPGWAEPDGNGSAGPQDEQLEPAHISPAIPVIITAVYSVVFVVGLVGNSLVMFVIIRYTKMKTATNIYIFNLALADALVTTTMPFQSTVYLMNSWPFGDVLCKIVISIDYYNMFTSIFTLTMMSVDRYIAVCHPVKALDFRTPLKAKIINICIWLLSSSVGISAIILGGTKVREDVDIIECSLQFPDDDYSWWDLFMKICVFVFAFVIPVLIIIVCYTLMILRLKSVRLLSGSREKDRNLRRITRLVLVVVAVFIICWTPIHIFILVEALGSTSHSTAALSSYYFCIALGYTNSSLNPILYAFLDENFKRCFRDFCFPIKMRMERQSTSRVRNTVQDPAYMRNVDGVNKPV
Chain of Kappa-type opioid receptor (Cavia porcellus) (P41144 whole entry): as above
Chain of Opioid receptors; mu & delta (Homo sapiens) (P35372 whole entry, looked up): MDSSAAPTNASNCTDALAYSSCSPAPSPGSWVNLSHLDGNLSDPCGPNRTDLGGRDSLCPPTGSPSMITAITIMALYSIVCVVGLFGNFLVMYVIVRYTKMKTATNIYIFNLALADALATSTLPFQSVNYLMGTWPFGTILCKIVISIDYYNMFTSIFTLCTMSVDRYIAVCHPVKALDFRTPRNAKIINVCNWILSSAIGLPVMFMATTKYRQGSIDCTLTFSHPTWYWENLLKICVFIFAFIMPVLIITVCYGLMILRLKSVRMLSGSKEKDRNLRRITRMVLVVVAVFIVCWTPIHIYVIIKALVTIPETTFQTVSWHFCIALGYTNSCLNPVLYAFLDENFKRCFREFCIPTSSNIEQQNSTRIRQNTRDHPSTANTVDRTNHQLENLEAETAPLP
Chain of Opioid receptors; mu & delta (Homo sapiens) (P41143 whole entry, looked up): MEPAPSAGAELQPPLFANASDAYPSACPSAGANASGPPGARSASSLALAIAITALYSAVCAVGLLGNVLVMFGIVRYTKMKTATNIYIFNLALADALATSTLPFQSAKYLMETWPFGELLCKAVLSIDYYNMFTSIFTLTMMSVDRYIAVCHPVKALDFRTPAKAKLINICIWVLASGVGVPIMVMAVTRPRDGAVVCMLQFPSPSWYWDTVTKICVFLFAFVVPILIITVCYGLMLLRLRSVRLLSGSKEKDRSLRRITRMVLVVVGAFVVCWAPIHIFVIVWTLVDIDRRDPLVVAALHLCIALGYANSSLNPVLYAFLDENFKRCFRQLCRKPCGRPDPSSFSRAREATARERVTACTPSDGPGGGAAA
Chain of Delta-type opioid receptor (Mus musculus) (P32300 whole entry): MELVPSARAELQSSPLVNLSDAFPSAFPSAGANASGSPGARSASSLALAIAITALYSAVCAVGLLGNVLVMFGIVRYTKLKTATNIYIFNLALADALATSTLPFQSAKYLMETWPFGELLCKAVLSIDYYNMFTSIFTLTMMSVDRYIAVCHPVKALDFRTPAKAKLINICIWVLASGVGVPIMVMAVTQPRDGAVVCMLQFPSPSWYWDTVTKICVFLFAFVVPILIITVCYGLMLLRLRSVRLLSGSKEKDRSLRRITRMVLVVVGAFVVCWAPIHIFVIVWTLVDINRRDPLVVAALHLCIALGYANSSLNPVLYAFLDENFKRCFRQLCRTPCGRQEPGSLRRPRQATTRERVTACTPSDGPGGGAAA
Chain of Opioid receptors; delta & kappa (Homo sapiens) (P41143 whole entry, looked up): as the sequence (P41143 whole entry, looked up) above
Chain of Opioid receptors; delta & kappa (Homo sapiens) (P41145 whole entry, looked up): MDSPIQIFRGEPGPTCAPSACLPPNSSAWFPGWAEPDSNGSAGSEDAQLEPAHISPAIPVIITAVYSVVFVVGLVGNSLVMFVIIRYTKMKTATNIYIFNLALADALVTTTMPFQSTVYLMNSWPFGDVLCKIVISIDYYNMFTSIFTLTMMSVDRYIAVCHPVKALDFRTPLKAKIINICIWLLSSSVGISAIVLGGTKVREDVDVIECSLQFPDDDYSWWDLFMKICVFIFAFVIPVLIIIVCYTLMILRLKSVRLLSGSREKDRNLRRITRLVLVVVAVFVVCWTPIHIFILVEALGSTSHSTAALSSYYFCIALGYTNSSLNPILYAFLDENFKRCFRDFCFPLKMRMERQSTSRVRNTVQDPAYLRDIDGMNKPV
T1 sequence (P97266 whole entry): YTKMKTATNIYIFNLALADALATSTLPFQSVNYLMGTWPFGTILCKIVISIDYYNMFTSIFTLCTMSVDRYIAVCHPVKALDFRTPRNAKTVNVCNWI
Chain of Mu-type opioid receptor (Cavia porcellus) (P97266 whole entry): as above

Compound `Cc1ccc2[nH]c3c(c2c1)C[C@@]1(O)[C@H]2Cc4ccc(O)c5c4[C@@]1(CCN2CC1CC1)[C@H]3O5` has an IC50 ratio [1] of 1.4, an IC50 ratio [2] of 1.4 and a Selectivity ratio [3] greater than 45. It also gave a Selectivity ratio [4] greater than 68, an IC50 ratio [5] of 55.4 and a Ke [6] of 3.7 nM. For the same compound, the Ke [7] was greater than 167 nM, the Ke [8] was greater than 250 nM and the IC50 ratio [9] was 1.6. The IC50 ratio [10] was 55.4 and the IC50 ratio [11] was 1.6.
In the case of `COc1ccc2[nH]c3c(c2c1)C[C@@]1(O)[C@H]2Cc4ccc(O)c5c4[C@@]1(CCN2CC1CC1)[C@H]3O5`, the IC50 ratio [1] is reported as 9.2, the IC50 ratio [2] is reported as 9.2 and the Selectivity ratio [3] is reported as greater than 16. It also gave a Selectivity ratio [4] of 3.2, an IC50 ratio [5] of 53 and a Ke [6] of 3.8 nM. For the same compound, the Ke [7] was greater than 63 nM, the Ke [8] was 12 nM and the IC50 ratio [9] was 2.6. It also gave an IC50 ratio [10] of 53 and an IC50 ratio [11] of 2.6.
`Oc1ccc2c3c1O[C@H]1c4[nH]c5ccc(F)cc5c4C[C@@]4(O)[C@@H](C2)N(CC2CC2)CC[C@]314` gave a Ki (Mu-type opioid receptor [12]) of 1.7 nM, an IC50 ratio [13] of 5.1 and a Selectivity ratio [3] of 25. The IC50 ratio [14] was 5.1, the Selectivity ratio [4] was 19 and the IC50 ratio [5] was 104. The IC50 ratio [15] was 6.3, the IC50 ratio [16] was 6.3 and the Ke [6] was 1.9 nM. For the same compound, the Ke [7] was 49 nM, the Ke [8] was 38 nM and the Ki [17] was 15 nM. It also gave a Ki (Mu-type opioid receptor [18]) of 1.7 nM, an IC50 ratio [10] of 104 and a Ki [19] of 15 nM.
`O=[N+]([O-])c1ccc2[nH]c3c(c2c1)C[C@@]1(O)[C@H]2Cc4ccc(O)c5c4[C@@]1(CCN2CC1CC1)[C@H]3O5` showed an IC50 ratio [13] of 1.9, a Selectivity ratio [3] greater than 1.6 and a Selectivity ratio [4] greater than 5.6. For the same compound, the IC50 ratio [5] was 2.4, the IC50 ratio [15] was 1.2 and the IC50 ratio [16] was 1.2. It also gave a Ke [6] of 146 nM, a Ke [7] greater than 230 nM and a Ke [8] greater than 870 nM. It also gave an IC50 ratio [10] of 2.4 and an IC50 ratio [20] of 1.9.
Compound `Oc1ccc2c3c1O[C@H]1c4c(c5ccccc5n4-c4ccccc4)C[C@@]4(O)[C@@H](C2)N(CC2CC2)CC[C@]314` has an IC50 ratio [1] of 6.7, a Ki (Mu-type opioid receptor [12]) of 28 nM and an IC50 ratio [2] of 6.7. For the same compound, the Selectivity ratio [3] was greater than 48, the Selectivity ratio [4] was greater than 49 and the IC50 ratio [21] was 33. The Ke [6] was 3.1 nM, the Ke [7] was greater than 149 nM and the Ke [8] was greater than 152 nM. It also gave a Ki [17] of 746 nM, an IC50 ratio [9] of 1.7 and a Ki (Mu-type opioid receptor [18]) of 28 nM. It also gave an IC50 ratio [22] of 33, an IC50 ratio [11] of 1.7 and a Ki [19] of 746 nM.

— ChEMBL document CHEMBL1124798, “Design of peptidomimetic delta opioid receptor antagonists using the message-address concept” (J Med Chem, 1990)
